ANO1 block: inhibitors of mouse TMEM16A calcium-activated chloride channel. 310,000 compounds, 1.2% hits. HEK293 TMEM16A/YFP iodide influx fluorescence, ionomycin. normalized B-score (activity score, 25-100; higher = stronger inhibition) at 10 µM;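 active means ratio plate-corrected score three or more library SD toward inhibition, starting fluorescence score within five deviations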;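 further: score derived from kinetic fluorescence span divided by baseline fluorescence per well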
Target sequence (Q8BHY3 whole entry, looked up): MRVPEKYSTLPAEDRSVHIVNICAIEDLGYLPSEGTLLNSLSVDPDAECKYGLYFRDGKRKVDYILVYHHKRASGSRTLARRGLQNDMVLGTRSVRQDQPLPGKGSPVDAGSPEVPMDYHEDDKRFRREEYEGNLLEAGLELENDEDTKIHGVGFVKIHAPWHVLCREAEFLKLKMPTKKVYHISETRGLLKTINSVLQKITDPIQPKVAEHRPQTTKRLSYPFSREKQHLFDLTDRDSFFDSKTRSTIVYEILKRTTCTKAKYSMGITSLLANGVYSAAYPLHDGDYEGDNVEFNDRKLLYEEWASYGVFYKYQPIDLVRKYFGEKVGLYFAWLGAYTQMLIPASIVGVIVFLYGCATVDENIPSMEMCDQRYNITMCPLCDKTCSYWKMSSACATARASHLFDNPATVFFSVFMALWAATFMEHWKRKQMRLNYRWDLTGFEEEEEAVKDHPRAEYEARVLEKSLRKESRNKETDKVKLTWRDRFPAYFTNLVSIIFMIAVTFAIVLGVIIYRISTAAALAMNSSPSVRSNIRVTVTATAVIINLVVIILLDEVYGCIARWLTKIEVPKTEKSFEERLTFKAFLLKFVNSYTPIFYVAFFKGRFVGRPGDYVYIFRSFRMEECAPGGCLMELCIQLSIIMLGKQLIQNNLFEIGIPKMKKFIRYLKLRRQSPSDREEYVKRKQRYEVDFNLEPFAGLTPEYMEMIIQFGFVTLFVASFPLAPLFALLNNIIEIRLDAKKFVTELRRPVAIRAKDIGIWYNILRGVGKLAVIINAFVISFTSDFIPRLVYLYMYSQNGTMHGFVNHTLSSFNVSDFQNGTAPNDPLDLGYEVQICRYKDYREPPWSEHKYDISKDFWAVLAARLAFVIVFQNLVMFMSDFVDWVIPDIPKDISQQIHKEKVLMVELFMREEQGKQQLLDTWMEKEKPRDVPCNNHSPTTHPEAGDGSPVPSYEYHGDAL
ANO1 activ: activators or potentiators of mouse TMEM16A chloride channel; Q8BHY3; HEK293 TMEM16A/YFP-H148Q/I152L, iodide quench fluorescence; hits give low values; B-score at 10 µM; 340,000 compounds, 0.3% hits; AID 623877;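 active means fluorescence-ratio B-score plate-corrected deviation score at least 3 library SD below zero, with starting fluorescence score within 5 deviations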;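 further: channel opened by trigger with iodide after compound preincubation; score built on the fluorescence ratio of max minus min over baseline; more negative score means more quench and so TMEM16A activation or potentiation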
CHOP UPR activ: apoptotic UPR (CHOP) activation; CHO-CHOP luciferase reporter, luminescence; percent of tunicamycin response over DMSO baseline; activation, % at 10 µM; 330,000 compounds, 0.34% hits;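 active means at 10 µM dose, activation of 40% or more, normalized to positive control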;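 further: 100% = tunicamycin at 10 µg/mL and 0% = DMSO alone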
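System: CHO-CHOP luciferase reporter cell line; amount: 500 cells/well; buffer or medium: F12 medium containing 10% fetal bovine serum; incubation: 6 h compound exposure at 37 °C after overnight seeding; measured by: luciferase luminescence after 10 min with Steady-Glo reagent; evaluation: % reporter activation, DMSO baseline versus tunicamycin full activation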
XBP1 UPR activ: adaptive UPR (XBP1) activation | CHO-XBP1 luciferase reporter, IRE1-XBP1 UPR activation, luminescence; percent of tunicamycin response, DMSO as zero | activation, % at 20 µM | 330,000 compounds, 0.33% hits | AID 463104;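 active means versus positive control, 20 µM dose yields 30% or more activation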;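 further: 100% = tunicamycin at 10 µg/mL and 0% = DMSO only wells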
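Material: IRE1-XBP1 luciferase reporter CHO line / Quantity: one thousand reporter cells per well / Buffer or medium: F12 with 10% serum / Compound: 20 µM single concentration, DMSO 1% / Times: 6 h treatment, 37 °C / Detection: Steady-Glo luciferase glow luminescence, 10 min after reagent addition / Benchmarks: tunicamycin high, DMSO low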
Lipid droplet: hepatic lipid droplet formation modulation | AML12 mouse hepatocytes, oleate lipid droplets, BODIPY imaging | inhibition, % at 6.5 µM | 240,000 compounds, 0.4% hits | AID 1656;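 active means lipid droplet intensity inhibited by at least 50%, with more than 500 cells counted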
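System: AML12 hepatocytes (mouse). Probe or stimulus: oleic acid at 100 µM to induce lipid droplet formation. Times: overnight treatment with compound plus oleate. Detection: Image-based BODIPY and DAPI two-channel analysis. Evaluation: percent inhibition of filter-corrected integrated lipid droplet intensity per well.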
CHOP inh: blocks CHOP induction under ER stress. 220,000 compounds, 3.8% hits. CHO-K1 CHOP-promoter luciferase, tunicamycin-induced, 15-18 h. inhibition, % at 10 µM;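 active means compounds that reduced the stress-induced luciferase reporter signal by more than about 70% of percent inhibition, limit read from the data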;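 further: 0% = tunicamycin plus vehicle and 100% = wells without tunicamycin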
TMEM16A reconf: TMEM16A (mouse) chloride channel inhibition, re-confirmation | inhibition, % at 10 µM | HEK293 TMEM16A/YFP-H148Q, iodide quench fluorescence; ionomycin added to raise cell calcium | shares compounds with ANO1 block | 2,300 compounds, 39% hits;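 active means mean duplicate percent inhibition, scaled so buffer wells are 0 and the reference blocker 100, over three buffer SD above buffer mean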
HEK293 Ca mobil: calcium mobilization counter-screen hit for TMEM16A inhibitor series. shares compounds with ANO1 block. 2,300 compounds, 2% hits. TMEM16A/YFP HEK293, Fluo4 calcium mobilization. calcium response (% of ionomycin), % at 10 µM;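 active means duplicate-averaged calcium signal over 20% of the ionomycin maximum, relative to buffer baseline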;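 further: each well's signal is peak minus trough fluorescence divided by its pre-addition baseline; 0% = buffer wells and 100% = ionomycin wells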
YFP-HEK293 quench: acts in parental YFP-HEK293 cells lacking TMEM16A, counter-screen; 2,300 tested, under 10 active; YFP ratio F(max-min)/F0 at 10 µM; iodide YFP quench, ionomycin; shares compounds with ANO1 block;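 active means yellow fluorescent protein signal ratio exceeding the buffer control mean by over 5 SD of those controls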;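 further: ratio is mean of duplicate wells from kinetic YFP trace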
ClC-1 rat inh: selectivity of TMEM16A inhibitors: inhibition of rat ClC-1 chloride channel; shares compounds with ANO1 block; CHO ClC-1-YFP, iodide influx fluorescence quench; iodide control reads 0, buffer control 100; ratio percent, % at 10 µM; 2,300 tested, under 10 active; AID 652236;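 active means duplicate-mean ratio percent above the mean of iodide-only control wells, which defines zero, plus 5 of their SD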;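 further: higher percent means stronger block of ClC-1 iodide influx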
Starred values were filed as active, the others as inactive; i = inactive; . = no result given. An excerpt weighted towards active compounds, which were near 4.2% of everything screened.

SMILES | ANO1 block | ANO1 activ | CHOP UPR activ | XBP1 UPR activ | Lipid droplet | CHOP inh | TMEM16A reconf | HEK293 Ca mobil | YFP-HEK293 quench | ClC-1 rat inh
CSc1ccccc1NC(=O)Nc1ccccc1 | 100* | i | 4 | -2 | 0 | 3 | i | i | -0.98 | -4
CN(C)c1ncc(S(=O)(=O)c2ccccc2)c(-c2ccccc2Cl)n1 | 100* | i | -1 | 1 | . | 28 | i | i | -1 | -10
Cc1cccc(NC(=O)CN2C(=O)S/C(=C\c3ccc(O)c([N+](=O)[O-])c3)C2=O)c1 | i | i | 0 | -2 | -2 | 13 | . | . | . | .
CCN1CCc2c(sc(N)c2C(N)=O)C1 | i | i | 1 | 0 | . | 19 | 27%* | i | -1.1 | -4
COc1ccc(NS(=O)(=O)c2ccc(O)c(NC(=O)c3ccc(S(=O)(=O)N4CCCCCC4)cc3)c2)cc1 | i | i | -1 | -1 | 11 | 27 | . | . | . | .
Cc1nc(-c2cccc(NC(=O)COc3ccc(Cl)cc3)c2)cs1 | 25* | i | 2 | -2 | 10 | . | i | i | -1.1 | -5
CN(C)S(=O)(=O)c1ccc(C(=O)OCCc2ccccc2)cc1 | i | i | 7 | 2 | -3 | . | . | . | . | .
CC(C)Cn1c(=S)[nH]c2ccccc2c1=O | i | i | 2 | 2 | 0 | 35 | . | . | . | .
O=C(N/N=C/c1cccc2ccccc12)c1cccnc1 | i | i | 1 | -3 | . | . | . | . | . | .
O=C1CCCN1c1ccc(S(=O)(=O)NCCOc2ccccc2)cc1 | i | i | 1 | -1 | -9 | 17 | . | . | . | .
Oc1cccc(/C=N/Nc2cc(N3CCOCC3)nc(N3CCOCC3)n2)c1 | i | i | 4 | 4 | -49 | -23 | . | . | . | .
CCCN1CCC(=O)NC1=S | . | i | . | . | . | . | . | . | . | .
Cc1ccc(C2CC2C(=O)NNC(=S)Nc2cccc(Cl)c2)cc1 (stereo not given) | 25* | i | 0 | 2 | -4 | 18 | 23%* | i | -1 | -13
CC(=O)Oc1ccc(C(=O)Nc2nnc(C)s2)cc1 | i | i | 0 | 2 | . | 9 | i | i | -0.97 | -13
COc1ccc(S(=O)(=O)N2CCC(O)(c3ccc(Cl)cc3)CC2)cc1 | 25* | i | -2 | -1 | . | 38 | 21%* | i | -1.1 | -10
CC(C)(C)CC(C)(C)n1nnnc1N | . | i | . | . | . | . | . | . | . | .
Cn1nc(C(F)(F)F)c(/C=N/OC(=O)c2ccccc2)c1Cl | i | i | 1 | 2 | . | 54 | . | . | . | .
CCOP(=O)(c1c(F)c(F)c(F)c(F)c1F)C(O)c1ccccc1 (stereo not given) | 25* | i | -2 | -2 | . | 32 | 31%* | i | -0.98 | -10
COc1ccc(NC(=O)c2cn(CCC#N)nc2-c2cc3ccccc3o2)cc1 | i | i | -1 | -1 | 23 | 11 | . | . | . | .
O=C(c1ccccc1)N1CCN(C(=O)c2ccccc2Br)CC1 | i | i | -1 | 0 | . | 3 | . | . | . | .
Cc1ccc(NC(=O)c2ccc3c(c2)C(=O)N(CC2CCCO2)C3=O)cc1C (stereo not given) | i | i | 8 | -2 | -42 | -23 | . | . | . | .
CCN(CC)S(=O)(=O)c1ccc(S(=O)(=O)Nc2c(C)nn(C)c2C)cc1 | 25* | i | 1 | -4 | . | . | 30%* | i | -0.91 | -5
O=C(CCC1COc2ccccc2O1)NCc1ccccc1 (stereo not given) | 100* | i | -1 | -1 | 3 | 3 | i | i | -1.1 | -16
CC1CC(c2ccccc2)n2nc(N3C(=O)c4ccccc4C3=O)nc2N1 (stereo not given) | 25* | i | 0 | -1 | . | 18 | i | i | -1.2 | -14
O=C(Nc1ccc(Cl)cc1)c1csc(Cc2ccccc2)n1 | 25* | i | 2 | 0 | -8 | 67 | 30%* | i | -0.87 | -4
SMILES | ANO1 block | ANO1 activ | CHOP UPR activ | XBP1 UPR activ | Lipid droplet | CHOP inh | TMEM16A reconf | HEK293 Ca mobil | YFP-HEK293 quench | ClC-1 rat inh
Cc1cc(C=C2C(=O)c3ccccc3C2=O)c(C)n1-c1cccc(C(=O)O)c1 | i | i | -1 | 1 | -18 | -1 | . | . | . | .
CC(C)(C)c1ccc(OCC(=O)NNC(=O)C2CCCO2)cc1 (stereo not given) | i | i | 1 | 0 | 15 | 8 | . | . | . | .
CCN(CC)S(=O)(=O)c1cc(C(=O)OCC(=O)c2ccc3c(c2)NC(=O)CO3)ccc1Cl | 100* | i | -3 | 2 | -5 | 55 | 18%* | i | -1 | -12
COc1ccc(C(=O)COC(=O)c2ccccc2NS(=O)(=O)c2ccc(O)c([N+](=O)[O-])c2)cc1 | 25* | i | 2 | -1 | 2 | -8 | 30%* | i | -0.86 | -10
OCCOc1ccc(CN2CCN(CCCc3ccccc3)C(CCO)C2)cc1 (stereo not given) | i | i | 2 | -5 | 4 | . | . | . | . | .
Cc1ccc(C(=O)NC(=S)NNC(=O)COc2ccccc2C)cc1 | 25* | i | 1 | 1 | 14 | 103* | 20%* | i | -0.92 | -5
O=C(OCC(=O)N1CCN(C(=O)c2ccco2)CC1)c1cccc(S(=O)(=O)N2CCc3ccccc32)c1 | i | i | 0 | -2 | 6 | 8 | . | . | . | .
CCC(=O)OCCn1c(=O)c2ccccc2c2ccccc2c1=O | i | i | 0 | 1 | 23 | 19 | . | . | . | .
O=C(Nc1ccc(Cl)cc1-c1nc2ccccc2s1)c1ccco1 | i | i | 1 | 2 | . | -5 | i | i | -0.93 | 6
COC(=O)c1scc(C)c1-n1ccc(C(=O)C(=O)N(C)C)c1 | i | i | 0 | 0 | -4 | 9 | . | . | . | .
CN1CCN(CCCNC(=S)Nc2ccc(F)c(Cl)c2)CC1 | i | i | -1 | 0 | -24 | 24 | . | . | . | .
CN1CCN(S(=O)(=O)c2ccc(N(C)Cc3c(F)cccc3Cl)nc2)CC1 | . | i | 0 | 0 | . | . | . | . | . | .
CC1CCC(NC(=O)CCS(=O)(=O)c2ccc3c(c2)NC(=O)CS3)CC1 (stereo not given) | 25* | i | -1 | 5 | -14 | . | i | i | -1 | -1
CCn1c(CNc2ccccc2Cl)nnc1SCC(=O)OC1CCCCC1 | i | i | -1 | 3 | . | 36 | . | . | . | .
CN(Cc1ccc(Cl)c(Cl)c1)C(=O)C1CSC2(C)CCC(=O)N12 (stereo not given) | . | i | 2 | -2 | . | . | . | . | . | .

From PubChem BioAssay
